# Measured values collected from several papers.
# Lines come from different studies, so protocols differ.
# Read-out: metabolic stability
# Medium: liver microsomes
Compound,test system,setting,compound remaining
N#Cc1ccc(C[C@@H](NC(=O)Nc2ccc([N+](=O)[O-])cc2)C(=O)NCC2(c3ccccc3)CC2)cc1,rat,"10 µM, 30 min, pH 7.4",> 20%
O=S(=O)(c1cccc2cccnc12)N1CC(c2nc(-c3ccc(F)cc3)no2)C1,mouse,10 min,74%
CCCn1nc(C(=O)N2CCCCC2)c2c1CCC(N1CCc3ccccc3C1)C2 (centres unmarked),mouse,"10 µM, 1 h",< 25%
CS(=O)(=O)c1ccc(-c2cnc(N)c(-c3ccc(C(F)(F)F)nc3)c2)cc1,male rat,"1 µM, 30 min",97%
Cc1ccc2c(c1)nc(/C=C/c1cccc3cccnc13)n2-c1ccccc1,rat,"1.5 µM, 5 min",75.4%
CC[C@H](C)C(=O)O[C@H]1C[C@@H](C)C=C2C=C[C@H](C)[C@H](CC[C@@H]3C[C@@H](O)CC(=O)O3)[C@H]21,mouse,"1 µM, 5 min, pH 7.4",0.85%
CCCn1nc(C(=O)N2CCCCC2)c2c1CCC(NCCN1CCCCC1)C2 (centres unmarked),mouse,"10 µM, 1 h",54%
Cc1ccc2c(c1)nc(CCc1cccc3cccnc13)n2-c1ccccc1,rat,"1.5 µM, 45 min",0.05%
O=C(Nc1ccc(S(=O)(=O)N2CCC(Cl)CC2)cc1)c1ccc([N+](=O)[O-])o1,mouse,"1 µM, 1 h, pH 7.4",0.02%
Cc1ncsc1-c1ccc(CNC(=O)[C@@H]2C[C@@H](O)CN2C(=O)[C@@H](NC(=O)CCCCCCCCCCNC(=O)O[C@H]2C[C@@H](C)C=C3C=C[C@H](C)[C@H](CC[C@@H]4C[C@@H](O)CC(=O)O4)[C@H]32)C(C)(C)C)cc1,mouse,"1 µM, 45 min, pH 7.4",1.42%
N#Cc1ccc(C[C@@H](NC(=O)Nc2ccc(F)cc2)C(=O)NCC2(c3ccc(OC(F)(F)F)cc3)CC2)cc1,rat,"10 µM, 30 min, pH 7.4",> 80%
